Experimental findings from the array DNA melting data of Ke et al. (doi:10.1101/2024.01.08.574731) are described below.

A short description of data set [1]: melting temperature; fluorescence melt of hairpins on a sequencing array, two-state fit, raised by 9.35 °C to match UV melts. Particulars: sodium 0.088 M. In a few lines:
(§1)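 Folding enthalpy and melting temperature were estimated with bootstrapped two-state fits and combined across four replicates by inverse-variance weighting, with fitted temperatures raised by 9.35 °C to match UV melts. The data were Cy3 fluorescence of library hairpins, with annealed Cy3 and quencher oligos, on a sequenced MiSeq flow cell in 50 mM Na-HEPES pH 8.0, 25 mM NaCl, imaged in 2.5 °C steps up to 60 °C and normalised to pre-quench Cy3 and control constructs.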

Data set [2] can be described thus: folding enthalpy; higher = less favourable; fluorescence melt of hairpins on a sequencing array, two-state fit. Particulars: sodium 0.088 M. In a few lines: as §1

As for GGGTGAGGAAACTCACTC (.(((((....))))).), the Tm in data set [1] was found to be 53.9 °C. Further, the folding enthalpy in data set [2] is -17.8 kcal/mol.

Regarding GGGTGAGGAAACTCGCTC (.(.(((....))).).), in data set [1], the Tm turned out to be 38.1 °C. The folding enthalpy in data set [2] was -21.6 kcal/mol.

On to GGGTGCGAAAGCAAACCC ((((((....)))..))), for which the Tm in data set [1] is 55.9 °C. In addition, the folding enthalpy in data set [2] is -29.3 kcal/mol.

GGGTGCGAAAGCAAGCCC ((((((....)))..))): the Tm in data set [1] was 53.8 °C. Besides, the folding enthalpy in data set [2] was -23.1 kcal/mol.

Regarding GGGTGCGGAAACGCGCTC (.(.(((....))).).), the Tm in data set [1] amounted to 57.2 °C. Moreover, in data set [2], the folding enthalpy was -16.5 kcal/mol.

For the sequence GGGTGCTCGAAAGAGCCC (((..(((....)))))), the Tm in data set [1] turned out to be 52.6 °C. The folding enthalpy in data set [2] was -17.7 kcal/mol.

As for GGGTGGACGAAAGTCCCC (((..(((....)))))), the Tm in data set [1] stood at 49.7 °C. Moreover, the folding enthalpy in data set [2] was -12.4 kcal/mol.

For GGGTGGGGAAACCCACTC (.(((((....))))).), in data set [1], the Tm was 53 °C. In addition, in data set [2], the folding enthalpy is -16.7 kcal/mol.

As to GGGTGGGGAAACCCGCTC (.(.(((....))).).), in data set [1], the Tm is 49.1 °C. The folding enthalpy in data set [2] is -17.7 kcal/mol.

As to GGGTGGGGAAACCCGTCC ((..(((....)))..)), in data set [1], the Tm is 48.8 °C. Moreover, the folding enthalpy in data set [2] was -19 kcal/mol.

With GGGTGTCGAAAGACCCC (((.(((....)))))), in data set [1], the Tm came to 56.4 °C. Besides, the folding enthalpy in data set [2] is -35.6 kcal/mol.

As for GGGTGTCGAAAGACCCCC (((.(((....))).))), the Tm in data set [1] came out at 56.4 °C. The folding enthalpy in data set [2] was -24.2 kcal/mol.

Take GGGTGTCGAAAGACTCCC (((.(((....))).))): the Tm in data set [1] was 58.3 °C. Moreover, in data set [2], the folding enthalpy was -42.3 kcal/mol.

Consider GGGTGTGGAAACACGTCC ((..(((....)))..)), for which, in data set [1], the Tm turned out to be 40.1 °C. Besides, in data set [2], the folding enthalpy was -13.6 kcal/mol.

Turning to GGGTTACCGAAAGGTCCC (((..(((....)))))), in data set [1], the Tm is 41 °C. Besides, the folding enthalpy in data set [2] was -19.4 kcal/mol.

Turning to GGGTTAGGAAACCAACCC (((((.(....).))))), in data set [1], the Tm turned out to be 45.6 °C. The folding enthalpy in data set [2] is -33.9 kcal/mol.

With GGGTTAGGAAACTAGCCC (((.(((....))).))), the Tm in data set [1] amounted to 49 °C. Further, in data set [2], the folding enthalpy is -24.3 kcal/mol.

For the sequence GGGTTCGAAAGAAACCC ((((((....))).))), in data set [1], the Tm turned out to be 54.4 °C. For the same sequence, the folding enthalpy in data set [2] was -34.7 kcal/mol.

With GGGTTCGAAAGAAGACCC ((((((....)))..))), the Tm in data set [1] turned out to be 41.8 °C. Moreover, the folding enthalpy in data set [2] was -21.2 kcal/mol.

Turning to GGGTTCGGAAACAAACCC (((((.(....).))))), the Tm in data set [1] came to 43 °C. In addition, the folding enthalpy in data set [2] is -29.8 kcal/mol.

Regarding GGGTTGAAAAACCC (((((....))))), the Tm in data set [1] came out at 55.5 °C. Moreover, in data set [2], the folding enthalpy is -29.5 kcal/mol.

In the case of GGGTTGACGAAAGTCCCC (((..(((....)))))), the Tm in data set [1] was 42.5 °C. In data set [2], the folding enthalpy is -20.6 kcal/mol.

GGGTTGCGAAAGCATCCC (((.(((....))).))): the Tm in data set [1] amounted to 59.1 °C. Besides, the folding enthalpy in data set [2] was -34.1 kcal/mol.

For the sequence GGGTTGGGAAACCAACTC (.(((((....))))).), the Tm in data set [1] came to 49.7 °C. In data set [2], the folding enthalpy is -21.9 kcal/mol.

As for GGGTTGGGAAACCAGCCC (((.(((....))).))), the Tm in data set [1] stood at 56 °C. Also, the folding enthalpy in data set [2] is -46.6 kcal/mol.

Take GGGTTGGGAAACCGATCC ((.(.((....)).).)): the Tm in data set [1] was determined as 40.3 °C. Besides, the folding enthalpy in data set [2] was -16.3 kcal/mol.

Take GGGTTTCCGAAAGGACCC (((..(((....)))))): the Tm in data set [1] was 40.6 °C. Moreover, in data set [2], the folding enthalpy was -19.3 kcal/mol.

In the case of GGGTTTTCGAAAGAACCC (((..(((....)))))), in data set [1], the Tm was determined as 43.6 °C. In addition, in data set [2], the folding enthalpy was -31.8 kcal/mol.

GGTAAACCGAAAGGTACC (((..(((....)))))): in data set [1], the Tm amounted to 40.1 °C. Further, the folding enthalpy in data set [2] is -20.2 kcal/mol.

On to GGTAAACGAAAGTTCACC (((.(((....))).))), for which the Tm in data set [1] came to 40.4 °C. In data set [2], the folding enthalpy is -28.6 kcal/mol.

With GGTAAACGAAAGTTGACC (((.(((....))).))), the Tm in data set [1] turned out to be 49.4 °C. In data set [2], the folding enthalpy was -36.3 kcal/mol.

As to GGTAACACGAAAGTGACC (((..(((....)))))), the Tm in data set [1] stood at 37.1 °C. Further, the folding enthalpy in data set [2] is -17.1 kcal/mol.

For GGTAACGAAAGTTAGACC ((((((....)))..))), the Tm in data set [1] is 33.6 °C. Moreover, the folding enthalpy in data set [2] is -13 kcal/mol.

As for GGTAACGAAAGTTCGACC ((((((....)))..))), the Tm in data set [1] stood at 28 °C. Besides, the folding enthalpy in data set [2] was -16 kcal/mol.

Turning to GGTAACGAAAGTTGCACC ((((((....)))..))), the Tm in data set [1] was determined as 35.1 °C. Besides, the folding enthalpy in data set [2] was -14.1 kcal/mol.

Consider GGTAAGACGAAAGTCACC (((..(((....)))))), for which the Tm in data set [1] stood at 39.3 °C. The folding enthalpy in data set [2] is -16.2 kcal/mol.
